Assay results reported in the RNAGym collection of RNA variant scans (doi:10.1126/science.aae0568).
This sample holds only a part of the variants without activity.

B1: tRNA (parent)
chain: GUUCCGUUGGCGUAAUGGUAACGCGUCUCCCUCCUAAGGAGAAGACUGCGGGUUCGAGUCCCGUACGGAACG

Variants of: B1
Assay: yeast fitness relative to wild type (ratio to wild type); higher = fitter; tRNA-Arg(CCU), competitive growth, 37 C, YPD
Procedure, shortened: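 For this measurement, the tRNA-Arg(CCU) gene was varied by chemical synthesis at a 3% per-site mutation rate across 69 sites, and each variant was placed at the native genomic locus in Saccharomyces cerevisiae. The pooled strains went through a 24-hour competition in YPD at 37°C in six parallel replicates, with amplicons from start and end populations read by 100-nucleotide paired-end sequencing. Darwinian fitness relative to wild type followed from the change in each genotype's frequency. Genotypes needed ≥ 100 starting reads, and estimates < 0.5 were set to 0.5.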

| Variant | yeast fitness |
| --- | --- |
| GUUCCGUUGGCGUAAUGGUGACGCGUCUCCCUCCUAGGGAGAAAACUGCGGGUUCGAGUCCCGUACGGAACG [A20G A37G G44A] | 0.658 |
| GUUCCGUUGGCGUAAUGGUGACGCGUCUCCCUCCUAUGGAGAAGAAUGCGGGUUCGAGUCCCGUACGGAACG [A20G A37U C46A] | ≤ 0.5 |
| GUUCCGUUGGCGUAAUGGUGACGCGUCUCCCUCCUAUGGAGAAGACUCCGGGUUCGAGUCCCGUACGGAACG [A20G A37U G48C] | 0.603 |
| GUUCCGUUGGCGUAAUGGUGACGCGUCUCCCUCCUCAGGAGAAGACUGCGGGUUCCAGUCUCGUACGGAACG [A20G A36C G56C C61U] | ≤ 0.5 |
| GUUCCGUUGGCGUAAUGGUGACGCGUCUCCCUCCUUAGGAGGAGACUGCGGGUUCGAAUCCCGUACGGAACG [A20G A36U A42G G58A] | ≤ 0.5 |
| GUUCCGUUGGCGUAAUGGUGCCGCGUCUCCCUCCUAAGGAGAAGACUGUGGGUUCGAGUCCCGUACGGAACG [A20G A21C C49U] | 0.548 |
| GUUCCGUUGGCGUAAUGGUGGCGCGUCUCCCUCCUAACGAGAAGACUGCCGGUUCGAGUCCCGUACGGAACG [A20G A21G G38C G50C] | ≤ 0.5 |
| GUUCCGUUGGCGUAAUGGUGCCGCGUCUCCCUCCUAAGCAGAAGACUCCGGGUUCGAGUCCGGUACGGAACG [A20G A21C G39C G48C C62G] | ≤ 0.5 |
| GUUCCGUUGGCGUAAUGGUGCCGCGUCUCACUCCUAAGGACAAGACUGCGGGUUCGAGUCCCGUAUGGAACG [A20G A21C C30A G41C C66U] | 0.526 |
| GUUCCGUUGGCGUAAUGGUGUCGCGUCUCCUUCCUAAGGAGAAGCCUGUGGGUUCGAGUCCCGUCCGGAACG [A20G A21U C31U A45C C49U A65C] | ≤ 0.5 |
| GUUCCGUUGGCGUAAUGGUCACGCGUCUCCCUCCGAAGGAGAAGAUUGCGGGUUCGAGUCCCGUACGGAACG [A20C U35G C46U] | ≤ 0.5 |
| GUUCCGUUGGCGUAAUGGUGACGCGUCUCCCUCCUUAGGAGAAGACUGCGGGUUCGAGUCUCGUACGGAACG [A20G A36U C61U] | 0.571 |
| GUUCCGUUGGCGUAAUGGUCACGCGUCUCCCUCCUAAGGAGAAGACGGCGGGUUCGAGUCCCGUACGGUACG [A20C U47G A69U] | 0.559 |
| GUUCCGUUGGCGUAAUGGUCACGCGUCUCCCCCCUAAGGAGAAGACUGCGGGUUCGAGUCCCGUACGGAACG [A20C U32C] | 0.985 |
| GUUCCGUUGGCGUAAUGGUCACGCGUCUCCCUCCUAAGGAGAAGACCGCGGGUUCGAGUCCCGUACGGAACG [A20C U47C] | 0.925 |
| GUUCCGUUGGCGUAAUGGUCACGCGUCUCCCUCCUAAGGAGAAGACUGCGGGUUCGAGUCCCGAACGGAACG [A20C U64A] | 0.7 |
| GUUCCGUUGGCGUAAUGGUCACGCGUCUCCCUCCUAAGGAGAAGACUGCGGGUUCGAGUCCCGCACGGAACG [A20C U64C] | 0.984 |
| GUUCCGUUGGCGUAAUGGUGACGCGUCUCCCUCCUAGGGAGAAGACUGCGGGUUCGAGACCCGUACGGACCG [A20G A37G U59A A70C] | ≤ 0.5 |
| GUUCCGUUGGCGUAAUGGUGACGCGUCUCCCUCCUAUGGAGAAGACUGCGGGUUCGAGUACCGUACGGAACG [A20G A37U C60A] | 0.626 |

| Variant | yeast fitness |
| --- | --- |
| GUUCCGUUGGCGUAAUGGUGACGCGUCUCCCUCCUACGGGGAAGACUGCGGGUUCGAGUCCCGUACGGAACG [A20G A37C A40G] | ≤ 0.5 |
| GUUCCGUUGGCGUAAUGGUGACGCGUCUCCCUCCUUAGGAGAAGACUGCGGGUUCGCGUCCCGUACGGAACG [A20G A36U A57C] | ≤ 0.5 |
| GUUCCGUUGGCGUAAUGGUGCCGCGUCUCCCUCCUAAGGAGAUGACUGCAGUUUCGAGUCCCGUACGGCACG [A20G A21C A43U G50A G52U A69C] | ≤ 0.5 |
| GUUCCGUUGGCGUAAUGGUGUCGCGUCUCCCUCCUAAGGAGAAGACUGCGGGUUCGAGUCCCGUACGGAACG [A20G A21U] | 0.782 |
| GUUCCGUUGGCGUAAUGGUCACGCGUCUCCCUCCUAAGGAGAAGACUGCGGGGUCGAGUCCCGUACGGAACG [A20C U53G] | 0.623 |
| GUUCCGUUGGCGUAAUGGUCACGCGUCUCCCUCCGAAGGAGAAGAUUGCGGGUUCGAGUCCCGUACUGAACG [A20C U35G C46U G67U] | ≤ 0.5 |
| GUUCCGUUGGCGUAAUGGUCACGCGUCUCCCUCCUAAGGAGAAGACUGCGGGUACGAGUCCCGUACGGAACG [A20C U54A] | 0.698 |
| GUUCCGUUGGCGUAAUGGUCACGCGUCUCCCUCCUAAGGAGAAGACUGCGGGGUCGAGUCCCGUAUGGAACG [A20C U53G C66U] | 0.696 |
| GUUCCGUUGGCGUAAUGGUGCCGCGUCUCACUCCUAAGGACAAGACUGCGGGUUCGAGUCCCGUACGGAACG [A20G A21C C30A G41C] | 0.581 |
| GUUCCGUUGGCGUAAUGGUGACGCGUCUCCCUCCUGAGGAGAAGACUGCGGGUUCGAGUCCCGUGCGGAACG [A20G A36G A65G] | 0.846 |
| GUUCCGUUGGCGUAAUGGUCACGCGUCUCCCUCCUAAGGAGAAGACGGCGGGUUCGAGUGCCGUACGGAACG [A20C U47G C60G] | ≤ 0.5 |
| GUUCCGUUGGCGUAAUGGUGACGCGUCUCCCUCCUCAGGAGAAGCCUGCGGAUUCGAGUCCCGUACUGAACG [A20G A36C A45C G52A G67U] | ≤ 0.5 |
| GUUCCGUUGGCGUAAUGGUGACGCGUCUCCCUCCUCAGGAGAAGACUGCGGGUUCGAGUCCCGUACGGAACG [A20G A36C] | 0.596 |
| GUUCCGUUGGCGUAAUGGUGCCGCGUCUCCCUCCUAAGCAGAAGACUGCGGGUUCGAGUCCGGUACGGAACG [A20G A21C G39C C62G] | ≤ 0.5 |
| GUUCCGUUGGCGUAAUGGUGACGCGUCUCCCUCCUGAGGAGAAGUCUGCGGGUUCGAGUCCCGUACGGAACG [A20G A36G A45U] | 0.683 |
| GUUCCGUUGGCGUAAUGGUGUCGCGUCUCCCUCCUGAGGCGAAGACUGCGGGUUUGAGUCCCGUACGGAACG [A20G A21U A36G A40C C55U] | ≤ 0.5 |
| GUUCCGUUGGCGUAAUGGUGACGCGUCUCCCUCCUAGGGAGAAGACUGCGGGUUCGAGUCCCGUACGGAACG [A20G A37G] | 0.718 |
| GUUCCGUUGGCGUAAUGGUGACGCGUCUCCCUCCUUAGGAGAAGACUGCGGGUUCGAGUCCCCCACGGAACG [A20G A36U G63C U64C] | 0.666 |
| GUUCCGUUGGCGUAAUGGUCACGCGUCUCCCUCCUAAGGAGAAGACUGCGGGUUCGAGACCCGUACGGAACG [A20C U59A] | 0.697 |
